Measurements reported in PMC6130785 (ACS Omega, 2018).

Assays:
PIKFYVE [1] = target: T1, PIKFYVE (Homo sapiens, UniProt Q9Y2I7); assay: Lipid kinase competition assay; type: binding; settings: Table 2 / Figure 3 compound series, standard dose-response curve
How it was run: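 Competition binding: biotinylated kinase-specific control ligand on streptavidin magnetic beads formed affinity resin. DNA-tagged PIKFYVE, liganded beads and test compound were combined. Bound kinase was eluted and quantified by qPCR of its DNA tag. Kinase amount was plotted against test compound concentration, and Kd was fitted to a standard dose–response curve using the Hill equation.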

PIKFYVE [2] = target: T1, PIKFYVE; assay: PIKFYVE inhibition assay; type: biochemical

T1 sequence (Q9Y2I7 whole entry): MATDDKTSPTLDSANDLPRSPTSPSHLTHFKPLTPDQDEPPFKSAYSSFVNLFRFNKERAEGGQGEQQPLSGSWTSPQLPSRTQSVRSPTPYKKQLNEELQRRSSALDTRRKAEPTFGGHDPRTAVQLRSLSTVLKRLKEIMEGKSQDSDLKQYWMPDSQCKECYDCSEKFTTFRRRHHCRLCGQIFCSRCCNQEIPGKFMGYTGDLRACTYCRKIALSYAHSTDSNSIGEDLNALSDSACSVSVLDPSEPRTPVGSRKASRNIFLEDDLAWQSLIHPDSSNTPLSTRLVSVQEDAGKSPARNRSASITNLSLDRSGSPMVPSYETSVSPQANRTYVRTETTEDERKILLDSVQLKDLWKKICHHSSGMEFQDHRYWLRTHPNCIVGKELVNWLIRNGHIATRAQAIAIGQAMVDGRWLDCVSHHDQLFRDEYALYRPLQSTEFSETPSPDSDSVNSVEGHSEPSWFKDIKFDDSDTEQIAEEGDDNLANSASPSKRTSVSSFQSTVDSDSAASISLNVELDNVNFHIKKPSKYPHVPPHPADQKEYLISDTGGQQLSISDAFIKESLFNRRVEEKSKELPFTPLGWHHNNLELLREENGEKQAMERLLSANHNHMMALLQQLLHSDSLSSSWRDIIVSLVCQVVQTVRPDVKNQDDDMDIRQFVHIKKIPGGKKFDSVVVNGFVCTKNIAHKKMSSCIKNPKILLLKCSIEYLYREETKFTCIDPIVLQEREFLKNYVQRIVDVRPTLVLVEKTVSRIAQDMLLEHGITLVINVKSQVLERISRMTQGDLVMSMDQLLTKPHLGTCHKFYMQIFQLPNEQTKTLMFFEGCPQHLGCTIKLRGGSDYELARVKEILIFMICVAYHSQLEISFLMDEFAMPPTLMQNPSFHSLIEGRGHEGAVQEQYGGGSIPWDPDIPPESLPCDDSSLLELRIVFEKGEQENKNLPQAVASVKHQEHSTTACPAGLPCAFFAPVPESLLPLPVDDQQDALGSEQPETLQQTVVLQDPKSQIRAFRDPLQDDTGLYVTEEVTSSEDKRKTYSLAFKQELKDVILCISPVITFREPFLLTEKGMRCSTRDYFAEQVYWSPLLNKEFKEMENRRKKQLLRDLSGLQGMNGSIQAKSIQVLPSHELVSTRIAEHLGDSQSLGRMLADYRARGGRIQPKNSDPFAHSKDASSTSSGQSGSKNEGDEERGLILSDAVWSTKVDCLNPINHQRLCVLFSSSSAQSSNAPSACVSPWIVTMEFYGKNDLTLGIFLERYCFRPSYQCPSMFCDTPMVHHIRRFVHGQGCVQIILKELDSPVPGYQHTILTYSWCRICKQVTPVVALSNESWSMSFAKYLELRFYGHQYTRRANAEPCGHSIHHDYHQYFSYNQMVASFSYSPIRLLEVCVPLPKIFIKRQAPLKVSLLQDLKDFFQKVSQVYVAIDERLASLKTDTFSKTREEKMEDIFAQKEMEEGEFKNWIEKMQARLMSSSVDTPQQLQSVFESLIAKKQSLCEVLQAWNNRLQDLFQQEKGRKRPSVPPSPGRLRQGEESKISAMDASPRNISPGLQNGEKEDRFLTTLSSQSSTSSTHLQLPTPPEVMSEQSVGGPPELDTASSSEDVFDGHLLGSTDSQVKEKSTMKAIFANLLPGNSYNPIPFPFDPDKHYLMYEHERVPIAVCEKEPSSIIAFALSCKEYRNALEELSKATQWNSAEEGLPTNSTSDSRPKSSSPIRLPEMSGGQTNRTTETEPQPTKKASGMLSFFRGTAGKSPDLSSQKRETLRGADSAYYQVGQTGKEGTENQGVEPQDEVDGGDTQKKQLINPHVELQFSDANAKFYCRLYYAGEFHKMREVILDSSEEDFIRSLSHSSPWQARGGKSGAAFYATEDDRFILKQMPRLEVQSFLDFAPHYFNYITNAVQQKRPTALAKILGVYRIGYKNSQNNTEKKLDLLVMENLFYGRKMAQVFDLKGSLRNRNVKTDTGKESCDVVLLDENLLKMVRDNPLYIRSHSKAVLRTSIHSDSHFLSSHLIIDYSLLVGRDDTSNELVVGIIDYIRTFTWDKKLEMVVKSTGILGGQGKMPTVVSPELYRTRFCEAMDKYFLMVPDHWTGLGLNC

Kd (PIKFYVE [1]): > 500 nM | IC50 (PIKFYVE [2]): 446 nM
SMILES: CCOC(=O)c1[nH]c2ccc(OC)cc2c1/C=C/C(=O)c1ccncc1 [2l, (E)-Ethyl 5-Methoxy-3-(3-oxo-3-(pyridin-4-yl)prop-1-en-1-yl)-[1H]-indole-2-carboxylate]
